# Key:
# [1] = target: T1, DNA polymerase catalytic subunit (Human cytomegalovirus (strain AD169) (HHV-5) (Human herpesvirus 5), UniProt P08546); experiment: Inhibition of HCMV DNA polymerase by scintillation proximity assay; set-up: species or system Human betaherpesvirus 5
# T1 sequence (P08546 whole entry): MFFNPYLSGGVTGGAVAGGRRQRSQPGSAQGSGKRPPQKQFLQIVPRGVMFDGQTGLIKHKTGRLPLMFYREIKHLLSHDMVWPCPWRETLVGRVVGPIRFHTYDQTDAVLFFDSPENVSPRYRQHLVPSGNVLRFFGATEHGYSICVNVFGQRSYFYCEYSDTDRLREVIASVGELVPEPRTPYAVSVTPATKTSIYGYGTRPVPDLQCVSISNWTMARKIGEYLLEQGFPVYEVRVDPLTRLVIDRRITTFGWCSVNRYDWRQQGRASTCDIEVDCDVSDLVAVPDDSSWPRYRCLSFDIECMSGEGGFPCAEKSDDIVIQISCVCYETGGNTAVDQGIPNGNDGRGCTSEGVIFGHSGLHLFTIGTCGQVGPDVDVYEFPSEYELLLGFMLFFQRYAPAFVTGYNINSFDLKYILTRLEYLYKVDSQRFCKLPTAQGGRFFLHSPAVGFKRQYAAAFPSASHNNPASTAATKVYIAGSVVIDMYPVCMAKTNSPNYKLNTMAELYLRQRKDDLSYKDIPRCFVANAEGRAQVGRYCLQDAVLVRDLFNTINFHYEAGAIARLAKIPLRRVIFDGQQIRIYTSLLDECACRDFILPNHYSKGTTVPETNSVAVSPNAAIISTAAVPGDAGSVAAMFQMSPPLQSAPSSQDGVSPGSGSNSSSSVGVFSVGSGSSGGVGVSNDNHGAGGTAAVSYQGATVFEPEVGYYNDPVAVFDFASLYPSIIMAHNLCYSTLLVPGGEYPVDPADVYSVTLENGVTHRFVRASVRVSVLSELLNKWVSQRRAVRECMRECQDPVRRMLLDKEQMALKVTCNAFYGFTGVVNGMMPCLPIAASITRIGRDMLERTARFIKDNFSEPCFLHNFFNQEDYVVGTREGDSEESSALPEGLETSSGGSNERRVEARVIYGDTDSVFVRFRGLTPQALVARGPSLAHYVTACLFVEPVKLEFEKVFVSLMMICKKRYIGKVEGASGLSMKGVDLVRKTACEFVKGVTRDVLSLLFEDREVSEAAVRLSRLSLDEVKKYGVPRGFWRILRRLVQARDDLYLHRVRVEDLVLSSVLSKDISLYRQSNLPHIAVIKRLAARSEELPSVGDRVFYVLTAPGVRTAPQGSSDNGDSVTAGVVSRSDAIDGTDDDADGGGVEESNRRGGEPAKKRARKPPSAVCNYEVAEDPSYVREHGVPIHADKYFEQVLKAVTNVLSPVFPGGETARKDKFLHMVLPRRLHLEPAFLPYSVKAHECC
# In short: (§1)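 Purified viral or human DNA polymerase; incorporation of 3H-labeled nucleotide into template-primer measured by scintillation proximity.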
# Human betaherpesvirus 5 = experiment: Antiviral activity against HCMV Davis in HFF cells by plaque reduction assay; assay type: functional, organism-based; settings: Human betaherpesvirus 5, Davis
# In short: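 Plaque reduction in human foreskin fibroblasts infected with Davis strain; values are means of at least two experiments, SD given.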
# [2] = Cytotoxicity against HFF cells after 3 days; assay type: cell-based; settings: human
# In short: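 Subconfluent replicating HFF monolayers exposed to compound for 3 days; viability scored by microscopic evaluation and quantitative neutral red dye uptake; CC50 from a single determination.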
# [3] = Inhibition of VZV DNA polymerase by scintillation proximity assay; set-up: species or system Human alphaherpesvirus 3; in short: as §1
# [4] = Inhibition of HSV1 DNA polymerase by scintillation proximity assay; set-up: species or system Human alphaherpesvirus 1; in short: as §1
# [5] = Aqueous solubility of the compound; assay type: physicochemical
# [6] = Oral bioavailability in rat at 15 mg/kg; assay type: ADME, organism-based; settings: in vivo
# [7] = Inhibition of human DNA polymerase gamma by scintillation proximity assay; in short: as §1
# [8] = Oral bioavailability in dog at 15 mg/kg; assay type: ADME, organism-based, Canis lupus familiaris; settings: in vivo
# Human alphaherpesvirus 3 = experiment: Antiviral activity against VZV Webster in HFF cells by plaque reduction assay; assay type: functional, organism-based; settings: Human alphaherpesvirus 3, Webster
# Human alphaherpesvirus 1 = experiment: Antiviral activity against HSV1 KOS in Vero cells by plaque reduction assay; assay type: functional, organism-based; settings: Human alphaherpesvirus 1, KOS
# [9] = Inhibition of human DNA polymerase delta by scintillation proximity assay; in short: as §1
# [10] = Inhibition of human DNA polymerase alpha by scintillation proximity assay; in short: as §1
# [11] = Inhibition of EBV DNA polymerase by T7 quick-coupled transcription-translation system; set-up: species or system human gammaherpesvirus 4
# In short: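 EBV polymerase plus BMRF-1 in 50 mM Tris pH 8, 70 mM NH4SO4, 10 mM MgCl2, dCTP/dTTP/dGTP, 0.5 µCi 32P-dATP, 100 µg/mL activated calf thymus DNA; compound added before enzyme, 1% final DMSO; 30 min at 37 °C; TCA precipitation onto glass filters, incorporated 32P counted by scintillation.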
# Human gammaherpesvirus 4 = experiment: Antiviral activity against EBV in GG68 cells after 72 hrs; assay type: functional, organism-based; settings: human gammaherpesvirus 4, GG68, 72 h
# In short: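 GG68 cells induced into lytic replication with 40 ng/mL TPA plus 4 mM n-butyric acid; compound added at 0.5% final DMSO; 72 h at 37 °C, then cells lysed and DNA harvested.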
SMILES,IC50 [1] [nM],IC50 (Human betaherpesvirus 5) [nM],other results
CN(Cc1cc2c(=O)c(C(=O)NCc3ccc(Cl)cc3)cn(C)c2s1)CC(O)c1ccccc1 (centres undefined),100,180,–
CN(Cc1cc2c(=O)c(C(=O)NCc3cccc(Cl)c3)cn(C)c2s1)CC(O)c1ccc(F)cc1 (centres undefined),203,250,–
CN(Cc1cc2c(=O)c(C(=O)NCc3ccc(Cl)cc3)cn(C)c2s1)CC(O)c1ccc(C#N)cc1 (centres undefined),315,300,–
Nc1nc(O)c2ncn(COC(CO)CO)c2n1 [GANCICLOVIR],–,–,CC50 at 72 h [2]: > 100000 nM
CN(Cc1cc2c(=O)c(C(=O)NCc3ccc(Cl)cc3)cn(C)c2s1)C[C@@H](O)c1ccccc1,–,–,IC50 [3]: 200 nM; IC50 [4]: 400 nM
CN(Cc1cc2c(=O)c(C(=O)NCc3ccc(Cl)cc3)cn(C)c2s1)CC(O)c1ccoc1 (centres undefined),250,400,–
CC(O)CN(C)Cc1cc2c(=O)c(C(=O)NCc3ccc(Cl)cc3)cn(C)c2s1 (centres undefined),3530,1500,–
Cn1cc(C(=O)NCc2ccc(Cl)cc2)c(=O)c2cc(CN(CC(O)c3ccccc3)C3CC3)sc21 (centres undefined),8900,> 5000,–
CN(Cc1cc2c(=O)c(C(=O)NCc3ccc(F)cc3)cn(C)c2s1)CC(O)c1ccc(F)cc1 (centres undefined),220,200,–
CC(C)N(Cc1cc2c(=O)c(C(=O)NCc3ccc(Cl)cc3)cn(C)c2s1)CC(O)c1ccccc1 (centres undefined),2040,1600,–
Cn1cc(C(=O)NCc2ccc(Cl)cc2)c(=O)c2cc(CNCC(O)c3ccccc3)sc21 (centres undefined),8400,> 5000,–
CN(Cc1cc2c(=O)c(C(=O)NCc3ccc(Cl)cc3)cn(C)c2s1)CC(O)c1nccs1 (centres undefined),235,200,–
Cn1cc(C(=O)NCc2ccc(Cl)cc2)c(=O)c2cc(CN(CCO)CC(O)c3ccccc3)sc21 (centres undefined),1580,400,–
CCN(Cc1cc2c(=O)c(C(=O)NCc3ccc(Cl)cc3)cn(C)c2s1)CC(O)c1ccccc1 (centres undefined),240,450,–
CN(Cc1cc2c(=O)c(C(=O)NCc3ccc(Cl)cc3)cn(C)c2s1)C[C@H](O)c1ccccc1,2550,–,IC50 [3]: 5000 nM; IC50 [4]: 10500 nM
Nc1nc2c(ncn2COCCO)c(=O)[nH]1 [ACYCLOVIR],–,–,CC50 at 72 h [2]: > 100000 nM; IC50 (Human gammaherpesvirus 4): 6900 nM
CC(C)C(O)CN(C)Cc1cc2c(=O)c(C(=O)NCc3ccc(Cl)cc3)cn(C)c2s1 (centres undefined),17500,> 5000,–
O=C(O)P(=O)(O)O [FOSCARNET],–,–,IC50 [7]: < 280 nM

# Continued by falling IC50 [1], values first:
IC50 [1] [nM],IC50 (Human betaherpesvirus 5) [nM],SMILES,other results
200,85,CN(Cc1cc2c(=O)c(C(=O)NCc3ccc(Cl)cc3)cn(C)c2s1)CC(O)c1ccncc1 (centres undefined),–
175,250,CN(Cc1cc2c(=O)c(C(=O)NCc3ccc(Cl)cc3)cn(C)c2s1)CC(O)c1cccs1 (centres undefined),–
160,60,CN(Cc1cc2c(=O)c(C(=O)NCc3cccc(Cl)c3)cn(C)c2s1)CC(O)c1cccnc1 (centres undefined),–
100,57,CN(Cc1cc2c(=O)c(C(=O)NCc3ccc(Cl)cc3)cn(C)c2s1)CC(O)c1ccc(O)cc1 (centres undefined),–
100,100,CN(Cc1cc2c(=O)c(C(=O)NCc3ccc(Cl)cc3)cn(C)c2s1)CC(O)c1ncccn1 (centres undefined),–
87,20,COc1cccc(C(O)CN(C)Cc2cc3c(=O)c(C(=O)NCc4ccc(Cl)cc4)cn(C)c3s2)c1 (centres undefined),–
86,90,CN(Cc1cc2c(=O)c(C(=O)NCc3cccc(Cl)c3)cn(C)c2s1)CC(O)c1ccccn1 (centres undefined),solubility [5]: 9 µM
85,65,CN(Cc1cc2c(=O)c(C(=O)NCc3ccc(Cl)cc3)cn(C)c2s1)CC(O)c1cnccn1 (centres undefined),solubility [5]: 72 µM
77,30,CN(Cc1cc2c(=O)c(C(=O)NCc3ccc(Cl)cc3)cn(C)c2s1)CC(O)c1ccco1 (centres undefined),solubility [5]: 0.4 µM
66,100,CN(Cc1cc2c(=O)c(C(=O)NCc3ccc(Cl)cc3)cn(C)c2s1)CC(O)c1cccc(C#N)c1 (centres undefined),–
65,40,CN(Cc1cc2c(=O)c(C(=O)NCc3ccc(Cl)cc3)cn(C)c2s1)CC(O)c1ccc2ccccc2n1 (centres undefined),–
61,100,CN(Cc1cc2c(=O)c(C(=O)NCc3cccc(Cl)c3)cn(C)c2s1)C[C@@H](O)c1ccccn1,bioavailability [6]: 45%; IC50 [7]: > 40000 nM; CC50 at 72 h [2]: > 100000 nM; bioavailability [8]: 76%; IC50 [11]: 70 nM; IC50 (Human alphaherpesvirus 3): 2 nM; IC50 (Human alphaherpesvirus 1): 3000 nM; IC50 [9]: > 40000 nM; IC50 (Human gammaherpesvirus 4): 200 nM; IC50 [3]: 21 nM; IC50 [4]: 76 nM; IC50 [10]: > 40000 nM
37,15,CN(Cc1cc2c(=O)c(C(=O)NCc3ccc(Cl)cc3)cn(C)c2s1)C[C@@H](O)c1cnccn1,bioavailability [6]: 21%; IC50 [7]: > 40000 nM; CC50 at 72 h [2]: > 100000 nM; bioavailability [8]: 66%; IC50 (Human alphaherpesvirus 3): 7 nM; IC50 (Human alphaherpesvirus 1): 1600 nM; IC50 [9]: > 40000 nM; IC50 [3]: 19 nM; IC50 [4]: 76 nM; IC50 [10]: > 40000 nM
35,–,C[C@H](O)CN(C)Cc1cc2c(=O)c(C(=O)NCc3ccc(Cl)cc3)cn(C)c2s1,–
12,150,CN(Cc1cc2c(=O)c(C(=O)NCc3ccc(Cl)cc3)cn(C)c2s1)CC(O)c1cc2ccccc2o1 (centres undefined),–
